Measurements: ChEMBL document CHEMBL4007511, “Synthesis and Biological Evaluation of Bile Acid Analogues Inhibitory to Clostridium difficile Spore Germination” (J Med Chem, 2017)
Active and inactive are the calls of the source. No cut-off for these calls is given here.

How the values were obtained:
Clostridioides difficile [1] = experiment: Antibacterial activity against Clostridium difficile NAP1 assessed as concentration required for complete inhibition of TCA-induced spore germination measured after 20 mins under anaerobic condition; assay type: functional; conditions: NAP1, 20 min, read-out: MEC
Outline: (§1)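 Spores (~0.5 McFarland, heat-treated 65 °C for 30 min) inoculated anaerobically into pre-reduced (2–3 h) BHIS (0.5% yeast extract, 0.1% L-cysteine) containing 2000 μM taurocholate plus analogue at varying concentrations; OD600 read each minute for 20 min, normalized to t0. Complete inhibition = relative OD600 ≥0.95 at 20 min; triplicate wells, solvent (DMSO or DMSO/ethanol) controls.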

Clostridioides difficile [2] = experiment: Competitive inhibition of taurocholate-induced spore germination in Clostridium difficile UK1 at 0.2 mM by Michaelis-Menten kinetic analysis; assay type: functional
Clostridioides difficile [3] = experiment: Inhibition of TCA-induced spore germination in Clostridium difficile NAP1 assessed as spore germination at 10 uM measured after 20 mins under anaerobic condition by phase-contrast microscopic analysis relative to control; assay type: functional; parameters: scale not given: the % may be the effect or the level left
Outline: (§2)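 Heat-treated spores exposed to BHIS with 2000 μM taurocholate plus analogue or DMSO control; t0 samples put on ice at once, t20 samples held 20 min at room temperature then iced; phase-bright spores and phase-dark germinated cells counted by hemocytometer under phase-contrast. % germination of total cells; relative value = (t20−t0) test/(t20−t0) control; triplicate, mean ± SD.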

Clostridioides difficile [4] = experiment: Inhibition of TCA-induced spore germination in Clostridium difficile NAP1 at 0.2 mM using varying levels of TCA measured after 20 mins under anaerobic condition; assay type: functional
in vitro [5] = conditions: human, Caco-2
in vitro [6] = conditions: human, Caco-2; remark: listed apart in the source
Clostridioides difficile [7] = experiment: Induction of spore germination in Clostridium difficile NAP1 at 1500 to 2000 uM measured after 20 mins under anaerobic condition
[8] = human, caco-2, 10 µM
[9] = human, caco-2, 10 µM; remark: listed apart in the source
Clostridioides difficile [10] = experiment: Inhibition of TCA-induced spore germination in Clostridium difficile NAP1 at 50 uM measured after 20 mins under anaerobic condition by phase-contrast microscopic analysis; assay type: functional; outline: as §2
Clostridioides difficile [11] = experiment: Inhibition of TCA-induced spore germination in Clostridium difficile NAP1 assessed as compound concentration required for complete inhibition by spectrophotometric method; assay type: functional; conditions: read-out: MEC; outline: as §1
Clostridioides difficile [12] = experiment: Inhibition of taurocholate/glycine-induced spore germination in Clostridium difficile 630 preincubated for 15 mins followed by taurocholate/glycine addition measured every minute for 90 mins; assay type: functional

Row | Compound | minimal effective concentration (Clostridioides difficile [1]) [µM] | further results
1 | COC(=O)CC[C@@H](C)[C@H]1CC[C@H]2[C@@H]3[C@@H](O)C[C@@H]4C[C@H](OC)CC[C@]4(C)[C@H]3CC[C@]12C | 500 | –
2 | COC(=O)CC[C@@H](C)[C@H]1CC[C@H]2[C@@H]3[C@H](O)C[C@@H]4C[C@H](O)CC[C@]4(C)[C@H]3CC[C@]12C | 500 | Ki (Clostridioides difficile [2]): 44 µM; Activity (Clostridioides difficile [3]): 73%; Ki (Clostridioides difficile [4]): 118 µM
3 | CO[C@@H]1CC[C@@]2(C)[C@@H](C1)C[C@@H](OS(=O)(=O)[O-])[C@@H]1[C@@H]2CC[C@]2(C)[C@@H]([C@H](C)CCC(=O)c3nnn[n-]3)CC[C@@H]12.[Na+].[Na+] | 25 | Papp B→A at 10 µM (in vitro [5]): 0.4 ×10⁻⁶ cm/s; Papp A→B at 10 µM (in vitro [6]): 0.4 ×10⁻⁶ cm/s; Activity (Clostridioides difficile [3]): 51%
4 | COC(=O)CC[C@@H](C)[C@H]1CC[C@H]2[C@@H]3[C@H](O)C[C@@H]4C[C@H](OC)CC[C@]4(C)[C@H]3CC[C@]12C | 500 | –
5 | COC(=O)CC[C@@H](C)[C@H]1CC[C@H]2[C@@H]3[C@@H](O)C[C@@H]4C[C@H](O)CC[C@]4(C)[C@H]3CC[C@]12C | 50 | –
6 | COC(=O)CC[C@@H](C)[C@H]1CC[C@H]2[C@@H]3[C@H](OC)C[C@@H]4C[C@H](OC)CC[C@]4(C)[C@H]3CC[C@]12C | 500 | –
7 | CO[C@@H]1CC[C@@]2(C)[C@@H](C1)C[C@H](O)[C@@H]1[C@@H]2CC[C@]2(C)[C@@H]([C@H](C)CCC(=O)O)CC[C@@H]12 | > 500 | Activity (Clostridioides difficile [7]): Toxic
8 | COC(=O)CC[C@@H](C)[C@H]1CC[C@H]2[C@@H]3C[C@H](O)[C@@H]4C[C@H](O)CC[C@]4(C)[C@H]3CC[C@]12C | 500 | –
9 | COC(=O)CC[C@@H](C)[C@H]1CC[C@H]2[C@H]3[C@H](CC[C@]12C)[C@@]1(C)CC[C@@H](O)C[C@H]1C[C@@]3(C)O | 50 | –
10 | CO[C@H]1C[C@@H]2C[C@H](O)CC[C@]2(C)[C@H]2CC[C@]3(C)[C@@H]([C@H](C)CCC(=O)O)CC[C@H]3[C@H]12 | > 500 | Activity (Clostridioides difficile [7]): Toxic
11 | C[C@H](CCC(=O)O)[C@H]1CC[C@H]2[C@@H]3C[C@H](O)[C@@H]4C[C@H](O)CC[C@]4(C)[C@H]3CC[C@]12C [HYODEOXYCHOLIC_ACID] | 500 | Activity (Clostridioides difficile [7]): Toxic
12 | CO[C@@H]1CC[C@@]2(C)[C@@H](C1)C[C@@H](O)[C@@H]1[C@@H]2CC[C@]2(C)[C@@H]([C@H](C)CCC(=O)O)CC[C@@H]12 | > 100 | Activity (Clostridioides difficile [7]): Toxic
13 | COC(=O)CC[C@@H](C)[C@H]1CC[C@H]2[C@@H]3[C@@H](OC)C[C@@H]4C[C@H](OC)CC[C@]4(C)[C@H]3CC[C@]12C | 500 | –
14 | C[C@H](CCC(=O)O)[C@H]1CC[C@H]2[C@@H]3[C@@H](OS(=O)(=O)O)C[C@@H]4C[C@H](O)CC[C@]4(C)[C@H]3CC[C@]12C | 3000 | –
15 | CCCCNC(=O)CC[C@@H](C)[C@H]1CC[C@H]2[C@@H]3[C@H](O)C[C@@H]4C[C@H](O)CC[C@]4(C)[C@H]3CC[C@]12C | 500 | –
16 | CC(=O)O[C@@H]1CC[C@@]2(C)[C@@H](C1)C[C@@H](OC(C)=O)[C@@H]1[C@@H]2CC[C@]2(C)[C@@H]([C@H](C)CCC(N)=O)CC[C@@H]12 | 50 | –

Row | Compound | minimal effective concentration (Clostridioides difficile [1]) [µM] | further results
17 | COC(=O)CC[C@@H](C)[C@H]1CC[C@H]2[C@@H]3[C@@H](OC)C[C@@H]4C[C@H](O)CC[C@]4(C)[C@H]3CC[C@]12C | 500 | –
18 | C[C@H](CCC(C)(C)O)[C@H]1CC[C@H]2[C@H]3[C@H](CC[C@]12C)[C@@]1(C)CC[C@@H](O)C[C@H]1C[C@@]3(C)O | > 1000 | –
19 | C[C@H](CCC(=O)N1CCCC1)[C@H]1CC[C@H]2[C@@H]3[C@@H](O)C[C@@H]4C[C@H](O)CC[C@]4(C)[C@H]3CC[C@]12C | 100 | –
20 | CO[C@@H]1CC[C@@]2(C)[C@@H](C1)C[C@H](OC)[C@@H]1[C@@H]2CC[C@]2(C)[C@@H]([C@H](C)CCC(=O)N3CCCC3)CC[C@@H]12 | 1000 | –
21 | CO[C@@H]1CC[C@@]2(C)[C@@H](C1)C[C@H](OS(=O)(=O)[O-])[C@@H]1[C@@H]2CC[C@]2(C)[C@@H]([C@H](C)CCC(=O)N3CCCC3)CC[C@@H]12.[Na+] | 50 | Papp [8]: 2.1 ×10⁻⁶ cm/s; Papp [9]: 0.1 ×10⁻⁶ cm/s; Activity (Clostridioides difficile [3]): 9%; inhibition (Clostridioides difficile [10]): Active; Ki (Clostridioides difficile [4]): 20 µM
22 | CO[C@@H]1CC[C@@]2(C)[C@@H](C1)C[C@H](OC)[C@@H]1[C@@H]2CC[C@]2(C)[C@@H]([C@H](C)CCC(=O)O)CC[C@@H]12 | > 1000 | Activity (Clostridioides difficile [3]): 75%
23 | COC(=O)CC[C@@H](C)[C@H]1CC[C@H]2[C@@H]3[C@H](OC)C[C@@H]4C[C@H](O)CC[C@]4(C)[C@H]3CC[C@]12C | 500 | –
24 | CCCCNC(=O)CC[C@@H](C)[C@H]1CC[C@H]2[C@@H]3[C@@H](O)C[C@@H]4C[C@H](O)CC[C@]4(C)[C@H]3CC[C@]12C | 500 | –
25 | C[C@H](CCC(=O)N1CCCC1)[C@H]1CC[C@H]2[C@@H]3[C@H](O)C[C@@H]4C[C@H](O)CC[C@]4(C)[C@H]3CC[C@]12C | 50 | –
26 | C[C@H](CCC(=O)O)[C@H]1CC[C@H]2[C@@H]3[C@H](O)C[C@@H]4C[C@H](O)CC[C@]4(C)[C@H]3CC[C@]12C [CHENODIOL] | 500 | –
27 | C[C@H](CCC(=O)O)[C@H]1CC[C@H]2[C@@H]3[C@@H](O)C[C@@H]4C[C@H](O)CC[C@]4(C)[C@H]3CC[C@]12C [URSODIOL] | – | minimal effective concentration (Clostridioides difficile [11]): 500 µM
28 | CO[C@@H]1CC[C@@]2(C)[C@@H](C1)C[C@@H](OC)[C@@H]1[C@@H]2CC[C@]2(C)[C@@H]([C@H](C)CCC(=O)N3CCCC3)CC[C@@H]12 | 500 | –
29 | CC(=O)O[C@@H]1CC[C@@]2(C)[C@@H](C1)C[C@H](OC(C)=O)[C@@H]1[C@@H]2CC[C@]2(C)[C@@H]([C@H](C)CCC(N)=O)CC[C@@H]12 | 50 | Activity (Clostridioides difficile [7]): Toxic
30 | C[C@H](CCC(=O)NC(C)(C)CO)[C@H]1CC[C@H]2[C@@H]3[C@H](O)C[C@@H]4C[C@H](O)CC[C@]4(C)[C@H]3CC[C@]12C | 500 | –
31 | C[C@H](CCC(=O)Nc1cccc(S(=O)(=O)O)c1)[C@H]1CC[C@H]2[C@@H]3[C@H](O)C[C@@H]4C[C@H](O)CC[C@]4(C)[C@H]3C[C@H](O)[C@]12C | > 1000 | Activity (Clostridioides difficile [3]): 78%; IC50 (Clostridioides difficile [12]): 58 µM
